Results as given in ChEMBL document CHEMBL3286113, “New potent antibacterial oxazolidinone (MRX-I) with an improved class safety profile” (J Med Chem, 2014).
In brackets after ≈: the same amount, converted by molar mass.

How the values were obtained:
[1] = system: Staphylococcus aureus; assay: Potency index, ratio of linezolid MIC90 to compound MIC90 for methicillin-resistant Staphylococcus aureus; assay type: functional
[2] = system: Staphylococcus; assay: Antibacterial activity against coagulase-negative Staphylococcus; assay type: functional
[3] = system: Rattus norvegicus; assay: Toxicity in female rat assessed as effect on WBC count at 200 to 300 mg/kg/day, po bid administered for 4 weeks (reference value: 3.66 x 10^9/L); assay type: organism-based; design: route oral; conditions: in vivo, 672 h
[4] = AUC (0 to 24 hrs) in human at 600 mg, po administered as single dose with meal measured on day 1; assay type: ADME, organism-based; design: time < 24 hr, dose 600 mg, route oral; conditions: plasma
Summary of the method: (§1)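 Randomized, double-blind, placebo-controlled multiple-dose study in 32 healthy subjects (half male, half female). Subjects took 28 oral doses of 600 or 800 mg over 15 days, each with a meal. A single dose was given on days 1 and 15 for full PK, and doses were given Q12h from day 2 to day 14. AUC0−24 was measured on days 1 and 15.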

[5] = system: Staphylococcus aureus; assay: Antibacterial activity against Staphylococcus aureus measured after 7 serial passages; assay type: functional
[6] = system: Rattus norvegicus; assay: Toxicity in female rat assessed as effect on platelet count at 20 mg/kg/day, po bid administered for 4 weeks (reference value: 654.6 x 10^9/L); assay type: organism-based; design: route oral; conditions: in vivo, 672 h
[7] = Cmax in fasted human at 300 mg, po administered as single dose; assay type: ADME, organism-based; design: dose 300 mg, route oral; conditions: in vivo
Summary of the method: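 Healthy volunteers (12; six of each sex) in a three-period Latin-square crossover. Each received single oral doses of 300, 600 and 900 mg under fasting conditions, with a 1-week washout between doses. Parameters from a noncompartmental model.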

[8] = system: Staphylococcus aureus; assay: Antibacterial activity against linezolid-resistant Staphylococcus aureus isolate 4184; assay type: functional
[9] = system: Staphylococcus aureus; assay: Antibacterial activity against Staphylococcus aureus measured after 9 serial passages; assay type: functional
[10] = AUC (0 to 24 hrs) in human at 800 mg, po administered as single dose with meal measured on day 1; assay type: ADME, organism-based; design: dose 800 mg, time < 24 hr, route oral; conditions: plasma; summary of the method: as §1
[11] = Half life in male rat at 5 mg/kg, po; assay type: ADME, organism-based; design: dose 5 mg/kg, route oral; conditions: in vivo
[12] = AUC (0 to 24 hrs) in human at 800 mg, po administered as single dose with meal measured on day 15; assay type: ADME, organism-based; design: dose 800 mg, time < 24 hr, route oral; conditions: plasma; summary of the method: as §1
[13] = system: Staphylococcus aureus; assay: Antibacterial activity against methicillin-sensitive Staphylococcus aureus ATCC 29213 in po dosed mouse thigh infection model; assay type: functional, organism-based; conditions: Thigh muscle
Summary of the method: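 Mouse thigh infection with S. aureus ATCC29213 (MSSA), 10 animals per dosing group. Oral doses were 5, 10, 20, 40 and 80 mg/kg. The read-out was log CFU per thigh after treatment, and the reduction (ΔLogCFU/thigh) was reported.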

[14] = system: Rattus norvegicus; assay: Toxicity in female rat assessed as change in bone marrow at 200 to 300 mg/kg/day, po bid administered for 4 weeks; assay type: organism-based; design: route oral; conditions: in vivo, 672 h
Summary of the method: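 Rats given the drug orally twice daily for 4 weeks, 10 rats per gender per group. Doses were 20, 100 and 200/300 mg/kg/day, with the top dose raised from 200 to 300 on day 15. Linezolid comparator at 100 and 200 mg/kg/day. Followed by a 4-week recovery. Mortality, body weight, hematology and bone marrow examined. TK blood sampled on days 1, 14 and 28.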

[15] = system: Staphylococcus aureus; assay: Antibacterial activity against methicillin-resistant Staphylococcus aureus isolate 0605 in mouse thigh infection model assessed as reduction of log10 CFU per thigh at 40 mg/kg, po; assay type: functional
[16] = system: Rattus norvegicus; assay: Toxicity in female rat assessed as effect on neutrophil count at 200 to 300 mg/kg/day, po bid administered for 4 weeks (reference value: 22.4%); assay type: organism-based; design: route oral; conditions: in vivo, 672 h
[17] = system: Rattus norvegicus; assay: Acute toxicity in rat administered as single dose; assay type: organism-based; conditions: in vivo
[18] = system: Streptococcus pneumoniae; assay: Antibacterial activity against penicillin intermediate-sensitive Streptococcus pneumoniae ATCC 49619 clinical isolate in po dosed mouse systemic infection model; assay type: functional; conditions: ATCC 49619, po
[19] = AUC (0 to t) in male rat at 45 mg/kg, po; assay type: ADME, organism-based; design: dose 45 mg/kg, route oral; conditions: plasma
Summary of the method: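 Rat PK by gender, with single oral doses of 5, 15 and 45 mg/kg and an iv dose of 5 mg/kg. Tmax, Cmax, T1/2 and AUC0−t were reported per gender.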

[20] = Half life in male rat at 15 mg/kg, po; assay type: ADME, organism-based; design: dose 15 mg/kg, route oral; conditions: in vivo
[21] = system: Streptococcus pneumoniae; assay: Antibacterial activity against Streptococcus pneumoniae assessed as time required for growth inhibition; assay type: functional
[22] = system: Streptococcus pneumoniae; assay: Antibacterial activity against penicillin-sensitive Streptococcus pneumoniae isolate 0806; assay type: functional
[23] = biological target: Cytochrome P450 2C19 (Homo sapiens, UniProt P33261); assay: Inhibition of CYP2C19 (unknown origin) at 1 to 200 uM; assay type: ADME
[24] = system: Rattus norvegicus; assay: Toxicity in female rat assessed as effect on RBC count at 200 to 300 mg/kg/day, po bid administered for 4 weeks (reference value: 7.28 x 10^12/L); assay type: organism-based; design: route oral; conditions: in vivo, 672 h
[25] = system: Streptococcus constellatus; assay: Antibacterial activity against Streptococcus constellatus; assay type: functional
[26] = system: Enterococcus faecium; assay: Bacteriostatic activity against vancomycin-resistant Enterococcus faecium; assay type: functional
[27] = AUC (0 to infinity) in human at 900 mg, po administered as single dose at 30 mins post fat meal; assay type: ADME, organism-based; design: dose 900 mg, time infinity, route oral; conditions: plasma
Summary of the method: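 Crossover study in 12 subjects (6 of each gender). Each received a single oral 900 mg dose either fasting or 30 min after a fat-containing meal, and AUC0−inf was determined.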

[28] = system: Rattus norvegicus; assay: Toxicity in female rat assessed as effect on mean corpuscular volume at 200 to 300 mg/kg/day, po bid administered for 4 weeks (reference value: 53.72 fL); assay type: organism-based; design: route oral; conditions: in vivo, 672 h
[29] = system: Staphylococcus aureus; assay: Antibacterial activity against methicillin-sensitive Staphylococcus aureus isolate 15; assay type: functional
[30] = system: Streptococcus mitis; assay: Antibacterial activity against Streptococcus mitis; assay type: functional
[31] = Clastogenicity in CHL cells assessed as induction of structural chromosomal aberration at 50 to 400 ug/mL measured over 6 hrs in absence of metabolic activation; assay type: toxicity, cell-based, Cricetulus griseus; conditions: chinese hamster
Summary of the method: (§2)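 Chinese hamster lung cells scored for structural chromosome aberrations with or without metabolic activation. Exposure was 50–400 μg/mL over 6 h, or 25–200 μg/mL over 24 h.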

[32] = system: Streptococcus anginosus; assay: Antibacterial activity against Streptococcus anginosus; assay type: functional
[33] = Half life in po dosed rat; assay type: ADME, organism-based; conditions: in vivo
[34] = Oral bioavailability in dog; assay type: ADME, organism-based, Canis lupus familiaris; conditions: in vivo
[35] = system: Mus musculus; assay: Dose normalized AUC (0 to t) in po dosed mouse; assay type: ADME, organism-based; conditions: in vivo
[36] = system: Staphylococcus aureus; assay: Antibacterial activity against methicillin-sensitive Staphylococcus aureus ATCC 29213; assay type: functional
[37] = Clastogenicity in CHL cells assessed as induction of structural chromosomal aberration at 50 to 400 ug/mL measured over 6 hrs in presence of metabolic activation; assay type: toxicity, cell-based, Cricetulus griseus; conditions: chinese hamster; summary of the method: as §2
[38] = Cmax in human at 600 mg, po administered as single dose with meal measured on day 15; assay type: ADME, organism-based; design: dose 600 mg, route oral; conditions: in vivo
Summary of the method: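 Randomized, double-blind, placebo-controlled multiple-dose study in 32 healthy subjects, half male and half female. Each dose was taken with a meal, at 600 or 800 mg, 28 doses over 15 days. A single dose on days 1 and 15 gave full PK; BID (Q12h) dosing ran on days 2–14.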

[39] = system: Rattus norvegicus; assay: Toxicity in female rat assessed as effect on neutrophil count at 100 mg/kg/day, po bid administered for 4 weeks (reference value: 22.4%); assay type: organism-based; design: route oral; conditions: in vivo, 672 h

Cytochrome P450 2C19, sequence (P33261 whole entry): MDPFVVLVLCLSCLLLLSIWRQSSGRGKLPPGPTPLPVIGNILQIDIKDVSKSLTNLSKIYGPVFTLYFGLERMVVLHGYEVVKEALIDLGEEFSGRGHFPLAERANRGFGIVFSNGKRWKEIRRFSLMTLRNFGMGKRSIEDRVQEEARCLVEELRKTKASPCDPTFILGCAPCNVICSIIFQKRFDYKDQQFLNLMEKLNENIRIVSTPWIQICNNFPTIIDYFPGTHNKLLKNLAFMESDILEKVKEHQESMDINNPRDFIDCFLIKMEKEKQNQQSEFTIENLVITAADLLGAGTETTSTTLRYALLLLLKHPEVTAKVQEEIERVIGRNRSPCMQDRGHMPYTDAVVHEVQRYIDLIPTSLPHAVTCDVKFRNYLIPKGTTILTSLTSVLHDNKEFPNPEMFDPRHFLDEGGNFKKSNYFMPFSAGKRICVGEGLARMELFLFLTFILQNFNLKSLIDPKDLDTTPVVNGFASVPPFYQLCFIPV

O=C1C=CN(c2c(F)cc(N3C[C@H](CNc4ccon4)OC3=O)c(F)c2F)CC1 [CONTEZOLID]
Ratio [1]: 2 | MIC50 [2]: 0.5 µg/mL (≈ 1.22 µM) | MIC90 [2]: 0.5 µg/mL (≈ 1.22 µM) | Activity [3]: 2.72 ×10⁹ /L | AUC(0-t) at 24 h [4]: 68600 ng·h/mL | MIC [5]: 2 µg/mL (≈ 4.9 µM) | Activity [6]: 638.2 ×10⁹ /L | Cmax [7]: 8070 ng/mL | MIC [8]: > 16 µg/mL | MIC [9]: 2 µg/mL (≈ 4.9 µM) | AUC(0-t) at 24 h [10]: 91800 ng·h/mL | half-life [11]: 1.08 h | AUC(0-t) at 24 h [12]: 90400 ng·h/mL | Activity [13]: Dose-dependent effect | Activity [14]: Toxic | deltalog10CFU [15]: 4.13 | Activity [16]: 26.4% | Activity [17]: 5000 mg/kg | ED50 [18]: 8.1 mg/kg | AUC(0-t) [19]: 93800 ng·h/mL | half-life [20]: 1.18 h | Time [21]: 1.8 h | MIC [22]: 2 µg/mL (≈ 4.9 µM) | inhibition (INH) [23]: Not Active | Activity [24]: 5.77 ×10¹² /L | MIC50 [25]: 0.5 µg/mL (≈ 1.22 µM) | MIC90 [25]: 1 µg/mL (≈ 2.45 µM) | MIC [26]: 1 µg/mL (≈ 2.45 µM) | MIC50 [26]: 1 µg/mL (≈ 2.45 µM) | MIC90 [26]: 1 µg/mL (≈ 2.45 µM) | AUC(0-inf) [27]: 141000 ng·h/mL | Activity [28]: 53.02 fL | MIC [29]: 2 µg/mL (≈ 4.9 µM) | MIC50 [30]: 0.5 µg/mL (≈ 1.22 µM) | MIC90 [30]: 1 µg/mL (≈ 2.45 µM) | Activity [31]: Non-toxic | MIC50 [32]: 0.5 µg/mL (≈ 1.22 µM) | MIC90 [32]: 1 µg/mL (≈ 2.45 µM) | half-life [33]: 1.5 h | bioavailability [34]: 37% | AUCt/dose [35]: 1654 ng·h/mL/mg/kg | MIC [36]: 1 µg/mL (≈ 2.45 µM) | Activity [37]: Non-toxic | Cmax [38]: 20600 ng/mL | Activity [39]: 18.4%
